Only some compounds are listed: those with a hit (about 2.3% of all), similar ones and a draw of the others.
TAAR1 ag: human TAAR1 agonism. hit rate 0.99% among 360,000. activation, % at 3 µM. CHO RD-HGA16 TAAR1, Fluo-8 calcium fluorescence; vehicle wells 0%, saturating PEA agonist 100%;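 active = activation above the mean activation of all test compounds in the run plus 3 SD, cut at about 38% in these data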
Target sequence (Q96RJ0 whole entry, looked up): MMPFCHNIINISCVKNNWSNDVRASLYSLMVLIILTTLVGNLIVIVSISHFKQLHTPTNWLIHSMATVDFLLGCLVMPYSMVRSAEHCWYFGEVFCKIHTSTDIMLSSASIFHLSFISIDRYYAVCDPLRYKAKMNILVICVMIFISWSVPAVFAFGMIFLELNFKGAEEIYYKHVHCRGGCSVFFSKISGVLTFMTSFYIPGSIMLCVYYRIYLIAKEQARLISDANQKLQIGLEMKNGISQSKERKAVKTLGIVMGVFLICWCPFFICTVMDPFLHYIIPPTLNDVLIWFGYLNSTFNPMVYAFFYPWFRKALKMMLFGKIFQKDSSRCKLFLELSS
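Repeats: no replicates (n 1) | Material: CHO-derived RD-HGA16 cells with stable Gα16 and human TAAR1 | Technique: Kinetic Fluo-8 calcium fluorescence | Schedule: 17-24 h seeding, 75 min 37 °C dye, 30 min RT | Evaluation: % activation from peak over basal fluorescence ratio, DMSO-to-PEA scaled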
V1aR counter: activates human V1a receptor in oxytocin agonist counter-screen. hit rate 0.25% among 320,000. P37288. CHO-V1R cells, Fluo-8 calcium fluorescence, agonist mode; 0% DMSO, 100% 3 nM vasopressin. activation, % at 3 µM;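 active = activation above the mean activation of all tested compounds plus 3 SD, per screening run, cut at about 20% in these data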;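 also: signal is peak over basal fluorescence ratio across a 100 second FLIPR read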
Target sequence (P37288 whole entry, looked up): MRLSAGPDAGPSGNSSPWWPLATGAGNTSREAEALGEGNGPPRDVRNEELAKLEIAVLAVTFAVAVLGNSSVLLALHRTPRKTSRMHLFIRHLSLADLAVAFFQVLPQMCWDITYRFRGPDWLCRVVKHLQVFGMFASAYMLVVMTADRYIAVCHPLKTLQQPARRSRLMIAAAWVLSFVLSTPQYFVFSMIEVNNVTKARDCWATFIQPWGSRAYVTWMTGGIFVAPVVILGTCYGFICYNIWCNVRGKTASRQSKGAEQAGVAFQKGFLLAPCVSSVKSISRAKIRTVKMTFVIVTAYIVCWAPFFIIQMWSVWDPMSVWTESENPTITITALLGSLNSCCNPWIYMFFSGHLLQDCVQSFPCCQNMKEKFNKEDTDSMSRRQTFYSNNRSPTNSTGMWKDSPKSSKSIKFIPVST
OXTR potentiate: potentiators of human oxytocin receptor; P30559; CHO-OTR cells, Fluo-8 calcium fluorescence, potentiator mode; 0% = oxytocin EC15, 100% = EC100; activation, % at 3 µM; hit rate 0.061% among 320,000; AID 2445;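 active = activation above that plate's cutoff, the mean activation of tested compounds plus 3 SD, cut at about 6.6% in these data, passing the limit was not always enough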
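assay system = CHO-OTR cells, human receptor | schedule = compound 6 min at room temperature before oxytocin, 100 s read | detection = Fluo-8 intracellular calcium fluorescence, ex 470-495, em 515-575 nm | evaluation = normalized max/min fluorescence ratio, % activation | control set = EC15 oxytocin alone as 0%, 75 nM oxytocin (EC100) as 100%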
TAAR1 antag: human TAAR1 antagonism; Q96RJ0; CHO RD-HGA16 TAAR1, Fluo-8 calcium fluorescence, antagonist; inhibition, % at 3 µM; hit rate 1.5% among 360,000; AID 624466;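 active = inhibition above a per-plate cutoff, the mean inhibition of test compounds on that plate plus 3 SD, cut at about 49% in these data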
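Material: CHO RD-HGA16 cells bearing hTAAR1; compound dosing: one-point dosing, 3 µM nominal final; schedule: dye loading 75 min at 37 °C, then 30 min room temperature; measured by: calcium fluorescence with Fluo-8; control set: vehicle and agonist controls; replication: n of 1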
OXTR agonist: activates the human oxytocin receptor | P30559 | CHO-OTR cells, Fluo-8 calcium fluorescence; normalized: DMSO 0%, oxytocin 100% | activation, % at 3 µM | hit rate 0.32% among 320,000 | AID 2435;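 active = activation above the mean of all tested compounds plus 3 SD, cutoff set per screening run, cut at about 20% in these data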;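 also: peak over basal fluorescence ratio from a 100 s FLIPR kinetic read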
Each line names hits and unclear results; the compound was inactive in the other large screens; ! = not confirmed by another sample.

Cc1ccc(NC(=O)COC(=O)c2ccc([N+](=O)[O-])s2)c(C)c1	TAAR1 ag 39
Cc1ccccc1OCc1nnc(SCC(=O)Nc2ccc3c(c2)oc2ccccc23)n1C	none
CCN(CC)S(=O)(=O)c1ccc(/C=C/C(=O)Nc2ccc(Br)cc2F)cc1	TAAR1 antag 53
O=C(CN1CCOCC1)Nc1scc2c1c(=O)oc1ccccc12	TAAR1 antag 53
COc1ccc(CNn2c(-c3cccs3)nc3ccccc3c2=O)cc1OC	TAAR1 antag 51
CCN(CC)S(=O)(=O)c1ccc(/C=C/C(=O)OCC(=O)Nc2cccnc2Cl)cc1	TAAR1 antag 49
O=C(Nc1cccc(-n2cnnn2)c1)c1cccc(Cl)c1	none
CCOC(=O)C1=C(Cn2cnc3ccccc32)NC(=O)NC1c1cc(C)ccc1C (stereo not drawn)	TAAR1 ag 58, TAAR1 antag 65
O=C(Nc1nnc([C@@H]2C[C@H](O)[C@@H](CO)O2)s1)NC1CCCCC1	none (no result: V1aR counter, OXTR potentiate, OXTR agonist)
Cc1ccc(NC(=O)C2CCN(S(=O)(=O)c3ccc4c(c3)NC(=O)C(C)S4)CC2)cc1C (stereo not drawn)	TAAR1 antag 50
C=CCC[C@H](Cc1ccc(F)cc1)C(=O)OC[C@@H](Cc1c[nH]c2ccccc12)NC(=O)[C@H](CC=C)CC(=O)NCCO	TAAR1 antag 51
COc1ccc(-c2cc(C(=O)N3CCN(c4ccccn4)CC3)c3ccccc3n2)cc1	TAAR1 antag 53
Cc1cccc(C)c1NC(=O)C(CCc1ccccc1)N1CCN(CCN(C)C)CC1 (stereo not drawn)	none (no result: V1aR counter, OXTR potentiate, OXTR agonist)
COC(=O)c1c(-c2ccc(C)cc2)csc1NC(=O)Cc1ccc(OC)c(OC)c1	TAAR1 antag 55 (no result: V1aR counter, OXTR potentiate, OXTR agonist)
CCCCCN(C(=O)CCc1cn(CCCCC)c2ccccc12)c1ccc(N(C)c2ccccn2)cc1	none (no result: V1aR counter, OXTR potentiate, OXTR agonist)
O=C(/C=C/c1cccs1)N1CCC2(CC1)Oc1ccc(Cl)cc1C(=O)C21CC(c2cccnc2)=NO1 (stereo not drawn)	TAAR1 antag 53
CC(=O)C1=C(C)N(CC(C)C)C(=S)NC1c1cccc(Cl)c1 (stereo not drawn)	none (no result: V1aR counter, OXTR potentiate, OXTR agonist)
O=C1CC(N2CCN(c3ccc(O)cc3)CC2)C(=O)N1Cc1cccs1 (stereo not drawn)	none
CCOc1ccc(C(=O)Cc2cc(OC)c(OC)cc2[N+](=O)[O-])cc1	TAAR1 ag 42, TAAR1 antag 63
CSC(=Nc1ccccc1)N=C(SCc1ccccc1)N(C)C	TAAR1 antag 77 (no result: V1aR counter, OXTR potentiate, OXTR agonist)
Cc1nc2nc(C)n(CCN3CCOCC3)c(=O)c2c(-c2cccc([N+](=O)[O-])c2)c1C(=O)CCCCCCCCCCN1CCC(c2ccccc2)(c2ccccc2)CC1	TAAR1 antag 49 (no result: V1aR counter, OXTR potentiate, OXTR agonist)
COC(=O)C1=C(Cn2cnc3ccccc32)NC(=O)NC1c1cc(C)ccc1C (stereo not drawn)	none
CC(=O)Nc1ccc(C(=O)OCC(=O)N(c2ccccc2)C2CCCCC2)cc1	TAAR1 antag 50
COc1ccc(N2CCN(C(=O)Cn3cncn3)CC2)cc1	none
Cc1ccc2nc(-c3ccco3)c(Cc3ccsc3)n2c1	none (no result: V1aR counter, OXTR potentiate, OXTR agonist)
O=C(CCN1C(=O)NC2(CCCC2)C1=O)Nc1ccc(-c2nc3ccccc3s2)cc1	TAAR1 antag 68
COc1ccc(Nc2sc(C(=O)c3ccc(Cl)cc3)c(N)c2C(=O)Nc2ccccc2OC)cc1	TAAR1 ag 107, V1aR counter 40, TAAR1 antag 73, OXTR agonist 47
C=CCSc1nc(C)c(CC=C)c(=O)[nH]1	none
O=C(O)C(=Cc1ccc([N+](=O)[O-])cc1)c1ccccc1	none (no result: V1aR counter, OXTR potentiate, OXTR agonist)
Cc1ccc(SCc2c(C(=O)N/N=C/c3cccs3)nnn2-c2nonc2N)cc1	TAAR1 antag 62 (no result: V1aR counter, OXTR potentiate, OXTR agonist)
COCC#Cc1cnc2c(c1)C(=O)N([C@@H](C)CO)C[C@H](C)[C@H](CN(C)C(=O)c1ccc3c(c1)OCO3)O2	none (no result: V1aR counter, OXTR potentiate, OXTR agonist)
Cc1nc2ccc(S(=O)(=O)Nc3cc(-c4nc5cccnc5s4)ccc3C)cc2s1	none
CCCSc1nc(N)c(C#N)c(-c2ccc(C)cc2)c1C#N	TAAR1 antag 54
CC(C)N1CCN(c2ccc(OCC3COC(Cn4cncn4)(c4ccc(Cl)cc4Cl)O3)cc2)CC1 (stereo not drawn)	TAAR1 antag 61 (no result: V1aR counter, OXTR potentiate, OXTR agonist)
CCc1cccc2c(C(=O)COC(=O)[C@@H]3CC(O)CN3S(=O)(=O)c3ccccc3[N+](=O)[O-])c[nH]c12 (stereo partly drawn)	TAAR1 antag 56
C#CCOCCOCCOCCNc1nc(N2CCN(C(=O)CCCCCCCCCCNC(=O)[C@H](CCCCN)n3cc(C[C@@H](C)CC)nn3)CC2)nc(N2CCN(C(=O)CCCCCCCCCCNC(=O)[C@H](CCCN=C(N)N)n3cc(C[C@@H](C)CC)nn3)CC2)n1	none (no result: TAAR1 ag, TAAR1 antag)
CC(C)(C)OC(=O)N1CCC(NC(=O)c2[nH]c(C(F)(F)F)nc2-c2ccccc2)CC1	none (no result: V1aR counter, OXTR potentiate, OXTR agonist)
CC(=O)C1=C(C)NC(SCC(=O)c2ccc(F)cc2)=C(C#N)C1c1ccco1 (stereo not drawn)	TAAR1 antag 51
COc1cccc(-c2sc3ccccc3c2-c2ccc(OCCN(C)C)cc2)c1	TAAR1 antag 51
O=C(COc1ccc2c(c1)oc(=O)c1ccccc12)NC(Cc1ccc(Cl)cc1)C(=O)O (stereo not drawn)	none
COc1cc(CN2CCC(C(=O)NC(c3ccc(F)cc3)c3ccc4ccccc4n3)CC2)cc(OC)c1 (stereo not drawn)	none (no result: V1aR counter, OXTR potentiate, OXTR agonist)
COc1ccc(C(=O)c2sc(Nc3cccc(OC)c3)c(C(=O)Nc3cccc(C)c3C)c2N)cc1	TAAR1 ag 38
COc1cc(NC(=O)c2csc(N)n2)cc(C(=O)Nc2cccc(C(F)(F)F)c2)c1	TAAR1 antag 53!
COc1ccccc1NC(=O)c1cc(-c2cc(OC)c(OC)c(OC)c2)nc2ccccc12	none
CCOC(=O)C1=C(COC(=O)/C=C/c2ccc(F)cc2)NC(=O)NC1C (stereo not drawn)	TAAR1 antag 55 (no result: V1aR counter, OXTR potentiate, OXTR agonist)
Cc1ccc(NC(=O)Cc2nnc(SCC(=O)Nc3ccccc3)n2C)cc1	none
O=C(Cn1c(=S)[nH]c2ccccc2c1=O)N1CCN(c2ccc(F)cc2)CC1	none
CCN1CCN(C(=O)CCCCCn2c(=O)[nH]c3cc(C(=O)OC)ccc3c2=O)CC1	none
CC(C(=O)Nc1cccc(Br)c1)c1ccc([N+](=O)[O-])cc1 (stereo not drawn)	none
CCCc1ccc(C(C)NC(=S)NCc2ccc(F)cc2)cc1 (stereo not drawn)	TAAR1 ag 58, V1aR counter 21, TAAR1 antag 70, OXTR agonist 21
CC(C)(C)C(=O)Nc1ccc(C(=O)N/N=C/c2ccccc2OC(=O)c2ccccc2)cc1	TAAR1 antag 53
COc1cccc(Nc2nc(C(N)CC(C)C)cs2)n1 (stereo not drawn)	TAAR1 ag 42 (no result: V1aR counter, OXTR potentiate, OXTR agonist)
C=CCC[C@H](Cc1ccc(F)cc1)C(=O)OC[C@H](Cc1c[nH]c2ccccc12)NC(=O)[C@@H](CC=C)CC(=O)N[C@H](CO)Cc1ccccc1	TAAR1 antag 57

Screening data as filed in PubChem BioAssay.
